Test results taken from paper PMC10353488 (Journal of medicinal chemistry, 2020).

Key:
[1] = system: human keratinocyte (HaCaT) cells; experiment: Cytotoxicity assay; assay type: cell-based; conditions: 50 μg/mL, 24 h
[2] = system: S. aureus JE2; experiment: Broth microdilution antibacterial assay, S. aureus JE2; assay type: cell-based, Staphylococcus aureus; conditions: concentrations up to 256 μg/mL
[3] = system: E. coli K12; experiment: Broth microdilution antibacterial assay, E. coli K12; assay type: cell-based, Escherichia coli; conditions: concentrations up to 256 μg/mL
[4] = system: D. melanogaster; experiment: Toxicity; assay type: in vivo, Drosophila melanogaster; conditions: 0.25, 0.5, and 1.0 mM
Method in brief: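 Eggs from two different crosses collected for 8 hours in culture flasks on solid agar base (5% w/v) topped with live baker's yeast plus sugar.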

[5] = system: C. trachomatis serovar L2; experiment: Inclusion forming units; assay type: cell-based, Chlamydia trachomatis; conditions: for impact on chlamydiae (infectious progeny, IFU): added 8 h after infection, 24 h; for inhibitory activity against chlamydiae (Figure 5a): ACP1b at 50 μg/mL, 40 at 50 μg/mL and 5.20 μg/mL
[6] = system: HEp-2 cells; experiment: Host cell morphology and viability under phase contrast microscopy; assay type: cell-based, human; conditions: 100 μg/mL
Method in brief: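 HEp-2 cells grown in DMEM with 2% L-glutamine and 10% FBS at 37 °C, infected with C. trachomatis L2 at MOI 1. Test compound added in triplicate at 8 hpi. After 16 h (24 h total incubation), host cell morphology and viability inspected by phase contrast microscopy against untreated control cells.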

[7] = system: ClpP; experiment: In vitro casein degradation assay without AAA+ chaperone; assay type: biochemical; conditions: FITC-casein 20 μM, 32°C, 3 h
[8] = system: epithelial cervix adenocarcinoma (HeLa 229) cells; experiment: Cytotoxicity assay; assay type: cell-based, human; conditions: 50 μg/mL, 24 h
[9] = biological target: recombinant ClpP from E. coli (Escherichia coli, UniProt P0A6G7); experiment: In vitro casein degradation assay, E. coli ClpP; assay type: biochemical; conditions: 1 or 0.1 (40 only) μM ClpP
recombinant ClpP from E. coli, sequence (P0A6G7 15-207): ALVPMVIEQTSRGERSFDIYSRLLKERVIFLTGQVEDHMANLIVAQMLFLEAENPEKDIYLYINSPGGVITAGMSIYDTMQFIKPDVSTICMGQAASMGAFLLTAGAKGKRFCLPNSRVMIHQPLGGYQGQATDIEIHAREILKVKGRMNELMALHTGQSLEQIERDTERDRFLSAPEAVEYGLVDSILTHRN

[10] = biological target: human ClpP (Homo sapiens, UniProt Q16740); experiment: In vitro casein degradation assay, human ClpP; assay type: biochemical; conditions: 1 μM ClpP
human ClpP, sequence (Q16740 57-277): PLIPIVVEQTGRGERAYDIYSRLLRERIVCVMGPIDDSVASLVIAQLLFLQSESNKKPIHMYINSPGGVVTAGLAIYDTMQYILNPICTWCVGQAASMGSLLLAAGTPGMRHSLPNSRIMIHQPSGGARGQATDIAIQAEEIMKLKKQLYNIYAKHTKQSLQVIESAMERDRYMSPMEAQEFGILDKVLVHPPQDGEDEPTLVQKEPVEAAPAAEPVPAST
Method in brief: (§1)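 Human or mouse ClpP ORF minus the mitochondrial localization signal was codon-optimised, C-terminally His6-tagged, and expressed and purified from clpAPX-null E. coli. 1 μM enzyme, without AAA+ chaperone, was preincubated 30 min at 32 °C with compound or DMSO in 25 mM HEPES pH 7.6 buffer before adding 20 μM FITC-casein. Fluorescence (ex 490/em 525 nm) was read every 3 min over 3 h. ≥3 runs, ≥2 protein preparations.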

[11] = biological target: mouse ClpP (Mus musculus, UniProt O88696); experiment: In vitro casein degradation assay, mouse ClpP; assay type: biochemical; conditions: 1 μM ClpP
mouse ClpP, sequence (O88696 53-272): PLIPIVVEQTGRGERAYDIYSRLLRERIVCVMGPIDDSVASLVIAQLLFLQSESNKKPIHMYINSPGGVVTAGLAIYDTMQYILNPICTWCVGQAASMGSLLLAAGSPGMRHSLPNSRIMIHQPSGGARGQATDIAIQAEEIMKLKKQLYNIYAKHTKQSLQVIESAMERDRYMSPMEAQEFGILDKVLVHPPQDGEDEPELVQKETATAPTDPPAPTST
Method in brief: as §1

[12] = cited from earlier work
[13] = system: C. trachomatis; conditions: cited from earlier work
[14] = system: H. influenzae; conditions: cited from earlier work
[15] = system: N. meningitidis; conditions: cited from earlier work
[16] = Metabolic stability in human liver microsomes; assay type: in vitro ADME; conditions: human liver microsomes with NADPH
[17] = biological target: recombinant ClpP1 and ClpP2 from C. trachomatis L2 (Chlamydia trachomatis serovar D, UniProt O84712+P38002); experiment: In vitro casein degradation assay, chlamydial ClpP1/ClpP2; assay type: biochemical; conditions: 6 μM ClpP1 and ClpP2
Method in brief: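 C-terminal His6-tagged C. trachomatis L2 ClpP1 and ClpP2 (6 μM each) were purified from clpAPX-null E. coli and used without AAA+ chaperone. Enzyme was preincubated with compound or DMSO for 30 min at 32 °C in HEPES pH 7.6/KCl/MgCl2/DTT/glycerol buffer, then 20 μM FITC-casein was added. Fluorescence (ex 490/em 525 nm) was read every 3 min for 3 h. Unlabeled casein digests were run on SDS-PAGE. ≥3 runs, ≥2 protein preparations.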

[18] = system: Chlamydia; conditions: cited from earlier work
[19] = system: E. coli ClpP; conditions: cited from earlier work

## Cc1ccc(CN2CCN(C(=O)C(C)(C)S(=O)(=O)c3ccc(C(F)(F)F)cn3)CC2)cc1 [Compound 42, 2-methyl-1-(4-(4-methylbenzyl)piperazin-1-yl)-2-((5-(trifluoromethyl)pyridin-2-yl)sulfonyl) propan-1-one]
[1]
  toxicity towards HaCaT cells: more tolerated
[2]
  bacterial death: bacterial death was not observed
[3]
  bacterial death: bacterial death was not observed

## CC(C)(C(=O)NCCOc1ccccc1Cl)S(=O)(=O)c1ccccc1 [Compound 26, N-(2-(2-Chlorophenoxy)ethyl)-2-methyl-2-(Phenylsulfonyl)propanamide]
[4]
  toxicity against D. melanogaster (survival rate): did not show toxicity

## CC(C)(C(=O)N1CCN(Cc2ccc(Cl)cc2)CC1)S(=O)(=O)c1ccc(C(F)(F)F)cn1 [Compound 40, 2-methyl-1-(4-(4-Chlorobenzyl)piperazin-1-yl)-2-((5-(trifluoromethyl)pyridin-2-yl)sulfonyl) propan-1-one]
[5]; 12.5 μg/mL
  inclusion yields lower than the untreated cells: around 60%
[5]; 50 μg/mL
  impact on chlamydiae (infectious progeny, IFU): remarkable impact
[5]; 50 μg/mL, washout experiment
  mechanism of action (bacteriostatic or bactericidal): bacteriostatic
[5]; 40 at 50 μg/mL, penicillin at 5 U/mL ~ 3 μg/mL
  activity compared with penicillin: on par with penicillin
[5]; 40 at 50 μg/mL, spectinomycin at 128 μg/mL
  activity compared with spectinomycin: superior activity than spectinomycin
[5]
  inhibitory activity against chlamydiae (Figure 5a): good inhibitory activity
[6]
  cell toxicity to host cells: did not observe cell toxicity
[7]
  ClpP-dependent casein degradation in the absence of a chaperone: enabled some species of ClpP to degrade casein
[8]
  toxicity towards HeLa 229 cells: not toxic
[9]
  activation of E. coli ClpP: strong activator
[4]
  toxicity against D. melanogaster (survival rate): did not show toxicity
[2]
  bacterial death: bacterial death was not observed
[10]
  activation of human ClpP: did not activate
[3]
  bacterial death: bacterial death was not observed
[11]
  activation of mouse ClpP: did not activate

## CC(C)(C(=O)NCCSc1ccccc1Cl)S(=O)(=O)c1ccc(C(F)(F)F)cn1 [Compound 1]
[12]
  fold less potent than ADEP1: 10-20 fold
[13]
  formation of infectious EBs: drastic decrease
[14]
  antibacterial activity against H. influenzae: 32 µg/mL
[15]
  antibacterial activity against N. meningitidis: 64 µg/mL

## CC(C)(C(=O)NCCCc1ccccc1)S(=O)(=O)c1ccc(C(F)(F)F)cc1 [Compound 11, 2-Methyl-N-(3-Phenylpropyl)-2-((4-(trifluoromethyl)phenyl)sulfonyl)propanamide]
[1]
  toxicity towards HaCaT cells: presented toxicity
[5]; 50 μg/mL
  impact on chlamydiae (infectious progeny, IFU): remarkable impact
[16]
  CL(int,H) Mean: 890.58 mL/(min*kg bodywgt.)
[17]
  activation of chlamydial ClpP1, ClpP2 or the ClpP1/2 dimer: some residual decomposition
[7]
  ClpP-dependent casein degradation in the absence of a chaperone: enabled some species of ClpP to degrade casein
[8]
  toxicity towards HeLa 229 cells: presented toxicity
[4]
  toxicity against D. melanogaster (survival rate): did not show toxicity
[2]
  bacterial death: bacterial death was not observed
[10]
  activation of human ClpP: activated
[3]
  bacterial death: bacterial death was not observed
[11]
  activation of mouse ClpP: activated

## CC(C)(C(=O)NCCSc1ccc(Cl)cc1)S(=O)(=O)c1ccc(C(F)(F)F)cn1 [Compound 20]
[4]
  toxicity against D. melanogaster (survival rate): did not show toxicity

## CC(C)(C(=O)NCCOc1ccccc1)S(=O)(=O)c1ccc(C(F)(F)F)cc1 [Compound 24, 2-Methyl-N-(2-Phenoxyethyl)-2-))4-(trifluoromethyl)phenyl(sulfonyl(propenamide]
[1]
  toxicity towards HaCaT cells: more tolerated
[5]; 50 μg/mL
  impact on chlamydiae (infectious progeny, IFU): remarkable impact
[16]
  CL(int,H) Mean: 1840.91 mL/(min*kg bodywgt.)
[4]
  toxicity against D. melanogaster (survival rate): did not show toxicity

## 2-bromoethylamine [Compound 21]
[2]
  bacterial death: bacterial death was not observed
[3]
  bacterial death: bacterial death was not observed

## CC(C)(C(=O)NCCCc1ccccc1)S(=O)(=O)c1ccccc1 [Compound 9, 2-Methyl-N-(3-Phenylpropyl)-2-(phenylsulfonyl)propanamide]
[17]
  activation of chlamydial ClpP1, ClpP2 or the ClpP1/2 dimer: some residual decomposition
[7]
  ClpP-dependent casein degradation in the absence of a chaperone: little or no degradation

## Cc1ccccc1N1CCN(C(=O)C(C)(C)S(=O)(=O)c2ccc(C(F)(F)F)cn2)CC1 [Compound 35, 2-methyl-1-(4-(o-tolyl)piperazin-1-yl)-2-((5-(trifluoromethyl)pyridin-2-yl)sulfonyl)propan-1-one]
[5]; 50 μg/mL
  impact on chlamydiae (infectious progeny, IFU): remarkable impact
[2]
  bacterial death: bacterial death was not observed
[3]
  bacterial death: bacterial death was not observed

## CC(C)(C(=O)NCCOc1ccccc1)S(=O)(=O)c1ccc(C(F)(F)F)cn1 [Compound 25, 2-Methyl-N-(2-Phenoxyethyl)-2-))5-(trifluoromethyl)pyridin-2-yl(sulfonyl(propenamide]
[5]; 50 μg/mL
  impact on chlamydiae (infectious progeny, IFU): remarkable impact
[16]
  CL(int,H) Mean: 1461.60 mL/(min*kg bodywgt.)
[2]
  bacterial death: bacterial death was not observed
[3]
  bacterial death: bacterial death was not observed

## CC(C)(C(=O)N1CCN(Cc2cccc(Cl)c2)CC1)S(=O)(=O)c1ccc(C(F)(F)F)cn1 [Compound 41, 2-methyl-1-(4-(3-chlorobenzyl)piperazin-1-yl)-2-((5-(trifluoromethyl)pyridin-2-yl)sulfonyl) propan-1-one]
[5]; 50 μg/mL
  impact on chlamydiae (infectious progeny, IFU): remarkable impact
[4]
  toxicity against D. melanogaster (survival rate): did not show toxicity

## CC[C@H]1OC(=O)[C@H](C)[C@@H](O[C@H]2C[C@@](C)(OC)[C@@H](O)[C@H](C)O2)[C@H](C)[C@@H](O[C@@H]2O[C@H](C)C[C@H](N(C)C)[C@H]2O)[C@](C)(O)C[C@@H](C)CN(C)[C@H](C)[C@@H](O)[C@]1(C)O [Azithromycin]
[18]
  minimal chlamydicidal concentrations (MCCs): 4 µg/mL

## CC(C)(C(=O)NCCCc1ccccc1)S(=O)(=O)c1ccc(C(F)(F)F)cn1 [Compound 2]
[12]
  fold less potent than ADEP1: 10-20 fold
[13]
  formation of infectious EBs: drastic decrease
[5]
  inhibitory activity against chlamydiae (Figure 5a): good inhibitory activity
[14]
  antibacterial activity against H. influenzae: 8 µg/mL
[15]
  antibacterial activity against N. meningitidis: 16 µg/mL
[19]
  activation of E. coli ClpP in an enzymatic assay: activate

## CC(C)(C(=O)NCCOc1ccccc1Cl)S(=O)(=O)c1ccc(C(F)(F)F)cn1 [Compound 28, N-(2-(2-Chlorophenoxy)ethyl)-2-methyl-2-((5-(trifluoromethyl)pyridin-2-yl)sulfonyl) propanamide]
[2]
  bacterial death: bacterial death was not observed
[3]
  bacterial death: bacterial death was not observed

## 1-(4-(3,4-dichlorophenyl)piperazin-1-yl)-2-((5-(trifluoromethyl)pyridin-2-yl)sulfonyl) propan-1-one [Compound 37]
[1]
  toxicity towards HaCaT cells: more tolerated
[5]; 50 μg/mL
  impact on chlamydiae (infectious progeny, IFU): remarkable impact
[16]
  CL(int) Mean: 111.96 uL/(min*mg protein)
  CL(int,H) Mean: 873.80 mL/(min*kg bodywgt.)
  T1/2 Mean: 6.25 min
[2]
  bacterial death: bacterial death was not observed
[3]
  bacterial death: bacterial death was not observed

## CC(C)(C(=O)NCCSc1ccccc1Cl)S(=O)(=O)c1ccccc1 [Compound 16, N-(2-((2-chlorophenyl)thio)ethyl)-2-methyl-2-(phenylsulfonyl)propanamide]
[7]
  ClpP-dependent casein degradation in the absence of a chaperone: little or no degradation

## CC(C)(C(=O)NCCSc1ccc(Cl)cc1)S(=O)(=O)c1ccccc1 [Compound 17, N-(2-((4-Chlorophenyl)thio)ethyl)-2-methyl-2-(phenylsulfonyl)propanamide]
[7]
  ClpP-dependent casein degradation in the absence of a chaperone: little or no degradation

## C[C@H]1c2cccc(O)c2C(=O)C2=C(O)[C@]3(O)C(=O)C(C(N)=O)=C(O)[C@@H](N(C)C)[C@@H]3[C@@H](O)[C@@H]21.O [Doxycycline]
[18]
  minimal chlamydicidal concentrations (MCCs): 1 µg/mL
